A selection: hits, their analogues and other compounds. The true share with any hit is near 1.4%.
CR mimetic SO: yeast age-related superoxide inhibition as caloric restriction mimetic; S. cerevisiae aged cells, superoxide DHE fluorescence; hits give low values; superoxide response (% of plate mean), % at 10 µM; actives 0.18% (n = 330,000); AID 2690;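 active = superoxide response under a set limit, about three screen SD below normal, cut at about 65% in these data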;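 also: yeast aged for seven days with compound at 30 °C before DHE staining; 100% = average MFI of all compound-treated wells on the plate with controls excluded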
Tb MetRS inh: blocks T. brucei methionyl-tRNA synthetase activity | purified T. brucei MetRS, ATP depletion, Kinase-Glo luminescence | inhibition, % at 11.9 µM | actives 0.4% (n = 360,000) | AID 624268;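 active = inhibition above a per-plate cutoff of the control wells' mean inhibition plus 3 SD, cut at about 5.5% in these data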;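 also: 0% = DMSO wells median and 100% = median of wells with control inhibitor compound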
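Test system: purified T. brucei MetRS enzyme. Also added: ATP, methionine and E. coli bulk tRNA substrates. Compound: 11.9 µM single point. Schedule: 15 min enzyme-compound preincubation, 2 h reaction, 10 min detection, 25 °C. Signal: luciferase luminescence of residual ATP, Kinase-Glo. Evaluation: percent inhibition versus plate control medians. Controls: DMSO wells, low control.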
IDE inh: cellular human IDE inhibition; HEK cells, FAbetaB cleavage, fluorescence polarization; inhibition, % at 5.59 µM; actives 0.41% (n = 320,000);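 active = percent inhibition above the average of all tested compounds plus 3 SD, set per screening campaign, cut at about 16% in these data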;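 also: IDE supplied by intact live HEK cells; FP after avidin binding of uncleaved biotin substrate so inhibition keeps polarization high; 0% = DMSO wells and 100% = 60 µM reference IDE inhibitor Ii1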
Target sequence (P14735 whole entry, looked up): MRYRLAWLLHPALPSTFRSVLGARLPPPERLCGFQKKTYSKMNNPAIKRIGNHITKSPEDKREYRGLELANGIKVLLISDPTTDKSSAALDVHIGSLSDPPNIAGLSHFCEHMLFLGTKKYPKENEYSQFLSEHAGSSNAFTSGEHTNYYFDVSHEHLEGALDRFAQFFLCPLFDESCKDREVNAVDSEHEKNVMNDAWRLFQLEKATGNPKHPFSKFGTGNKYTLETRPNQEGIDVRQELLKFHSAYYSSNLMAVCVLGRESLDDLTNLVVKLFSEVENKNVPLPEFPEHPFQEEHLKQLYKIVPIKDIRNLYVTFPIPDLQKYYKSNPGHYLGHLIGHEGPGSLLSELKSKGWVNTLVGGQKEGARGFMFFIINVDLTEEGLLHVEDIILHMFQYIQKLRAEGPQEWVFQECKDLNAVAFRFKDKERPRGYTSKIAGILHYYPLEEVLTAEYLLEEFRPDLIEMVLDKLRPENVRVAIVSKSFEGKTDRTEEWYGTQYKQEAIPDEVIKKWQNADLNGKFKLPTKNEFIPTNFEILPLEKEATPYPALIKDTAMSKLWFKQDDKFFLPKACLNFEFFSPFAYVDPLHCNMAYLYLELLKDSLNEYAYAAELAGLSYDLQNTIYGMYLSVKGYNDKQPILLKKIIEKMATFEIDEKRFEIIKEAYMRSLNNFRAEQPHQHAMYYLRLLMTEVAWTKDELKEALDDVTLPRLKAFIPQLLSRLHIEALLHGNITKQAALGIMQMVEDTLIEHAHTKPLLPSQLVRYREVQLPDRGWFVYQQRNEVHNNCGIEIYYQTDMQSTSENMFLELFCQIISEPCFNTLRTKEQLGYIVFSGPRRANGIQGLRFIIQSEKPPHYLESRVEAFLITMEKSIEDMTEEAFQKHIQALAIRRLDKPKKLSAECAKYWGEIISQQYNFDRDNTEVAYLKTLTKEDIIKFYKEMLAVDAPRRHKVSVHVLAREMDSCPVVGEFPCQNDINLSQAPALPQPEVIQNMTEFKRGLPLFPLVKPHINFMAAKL
HDAC3 inh: human HDAC3 inhibition | recombinant HDAC3, fluorogenic peptide/trypsin coupled, fluorescence | inhibition, % at 8.3 µM | actives 0.15% (n = 320,000) | AID 2718; in the data active = inhibition above about 26%, passing the limit was not always enough
IDE cell activ: IDE (human) activation, cell-based | P14735 | HEK cells, FAbeta-B cleavage, fluorescence polarization; 0% vehicle, 100% cell-free pure enzyme wells | activation, % at 5.96 µM | actives 0.073% (n = 340,000);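 active = activation above the mean of all tested compounds plus 3 SD, set per screening campaign, cut at about 17% in these data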
Efflux pump inh: blocks antifungal efflux pumps in multiplex yeast assay | S. cerevisiae Candida pump triplex, Nile Red efflux | inhibition, % at 10 µM | actives 0.44% (n = 330,000);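 active = plate passing quality check with inhibition over a set limit, or well fluorescence over plate mean plus 4 SD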;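 also: Nile Red retained in pooled yeast measured as flow cytometry median fluorescence; 0% = buffer negative control and 100% = Enniatin B positive control; higher means more Nile Red kept so more efflux inhibition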
Tb MetRS conf: confirmation of Trypanosoma brucei MetRS inhibitors; shares compounds with Tb MetRS inh; inhibition, % at 11.9 µM; AID 624412; T. brucei MetRS enzyme, luminescence (ATP depletion); actives 93% (n = 1,400); in the data active = inhibition above about 7%
Jurkat tox: counter-screen for T. brucei MetRS inhibitors: Jurkat cell cytotoxicity; shares compounds with Tb MetRS inh; AID 624413; actives 12% (n = 1,400); Jurkat cells viability, ATP luminescence; inhibition, % at 8.3 µM; in the data active = inhibition above about 15%;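 also: 0% = vehicle and 100% = reference inhibitor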
TbMetRS FP orth: T. brucei MetRS inhibition, orthogonal assay; inhibition, % at 11.9 µM; purified T. brucei MetRS, fluorescence polarization; actives 44% (n = 1,400); shares compounds with Tb MetRS inh; in the data active = inhibition above about 17%;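 also: 0% = vehicle wells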
Active calls of the source: *; ? = inconclusive; . = no result given; ! = a repeat was not active.

SMILES | CR mimetic SO | Tb MetRS inh | IDE inh | HDAC3 inh | IDE cell activ | Efflux pump inh | Tb MetRS conf | Jurkat tox | TbMetRS FP orth
COC(=O)[C@@]12C[C@@H](CC(=O)NCc3cccc(C(F)(F)F)c3)C(=O)N(Cc3ccccc3)C1=CCC(C)(C)C2 | . | 0 | . | . | . | . | . | . | .
C/C=C/C(O)c1ccc2ccccc2c1 (stereo unspecified) | 110 | . | 3 | 4 | . | 0 | . | . | .
O=C(NCc1cc(Cl)cc(Cl)c1)c1ccc2nc(COCCO)[nH]c2c1 | . | 21* | . | . | . | . | 55* | -8 | 30*
O=C(CCC(=O)OCc1ccc(C(=O)Oc2ccc(Cl)cc2)cc1)Nc1ccccc1 | 96 | -1 | 3 | -3 | 3 | 0 | . | . | .
COc1ccc(-c2sc3cc4c(cc3c2-c2ccc3c(c2)OCCO3)OCO4)cc1 | 110 | 0 | -3 | -5 | 3 | 0 | . | . | .
CC1=C(C(=O)N(C(C)C)C(C)C)CC(CC(=O)NCCCCc2ccccc2)C(=O)N1Cc1ccc(F)cc1 (stereo unspecified) | . | 0 | . | . | . | . | . | . | .
Cc1ccc(CCNC(=O)CCc2nc3ccccc3[nH]2)cc1 | 98 | 21* | 6 | -8 | -2 | 0 | 37* | -4 | 16
CC(C)(C)c1ccc(C(=O)NNC(=S)NCc2ccco2)cc1 | 111 | -1 | 4 | 9 | 1 | 0 | . | . | .
O=C(NCc1ccccc1)C1=C[C@H](c2ccc(Br)cc2)C[C@H](OCCCCO)O1 | 103 | 0 | 5 | 8 | 0 | 0 | . | . | .
Nc1cc(C(=O)OCC(=O)NCc2ccc(F)cc2)ccc1Cl | 110 | 43* | 4 | -1 | -3 | 0 | 63* | -4 | 34*
O=C(Cc1cccc(Cl)c1)Nc1ccc(Br)cc1 | 77 | 40* | 3 | -1 | 0 | 0 | 61* | -1 | 39*
Cn1ccnc1C(=O)c1cc(SCC(=O)NCc2ccccc2)nc2ccccc12 | 102 | -1 | 6 | -5 | -1 | 0 | . | . | .
COc1ccc(/C=C2\Oc3ccccc3C2=O)cc1 | 88 | 0 | 6 | -21 | 0 | 0 | . | . | .
CC(=O)C1=C(O)CCCC1=NCc1nc2ccccc2[nH]1 | 108 | 6.2* | -1 | 3 | -6 | 0 | 12* | -6 | 9
Brc1ccc(-c2nnc3sc(CNCc4ccc5c(c4)OCO5)cn23)cc1 | 92 | 33* | 3 | 0 | 2 | 0 | 48* | 2 | 25*
N#CC1=C(N)Oc2cc(N)ccc2C1c1cccc(Br)c1 (stereo unspecified) | 104 | 34* | . | 2 | 4 | 0 | 2 | 75* | 10
O=C(Cn1cncn1)N/N=C/c1ccncc1 | 93 | -1 | -3 | -4 | 3 | 0 | . | . | .
CC(=O)c1cccc(-c2ccnc3c2CC(C(=O)Nc2ccc(Cl)cc2)O3)c1 (stereo unspecified) | . | 19* | . | . | . | . | 46* | 21* | 22*
CCOc1ccccc1NC(=O)c1ccc(OCC)c([N+](=O)[O-])c1 | 107 | -1 | 0 | 1 | 5 | 0 | . | . | .
CSc1cccc(NC(=O)Cn2cnc(S(=O)(=O)N3CCCC3)c2)c1 | 103 | 8.6* | 3 | -4 | 7 | 0 | 19* | 4 | 4
O=C1CC(SCc2nc3ccccc3[nH]2)C(=O)N1c1cccc(Cl)c1 (stereo unspecified) | 95 | 80* | 0 | -7 | 0 | 0 | 91* | -1 | 61*
Nc1c(NC(=O)CC[n+]2ccccc2)cccc1[N+](=O)[O-] | 108 | 11* | -3 | -1 | -1 | 0 | 18* | -4 | 2
C=CCN(C(=O)c1csnn1)C(C(=O)NC1CCCCC1)c1ccc(F)cc1 (stereo unspecified) | 95 | 0 | 4 | -2 | 4 | 0 | . | . | .
COc1ccc(N2CSC3=C(C#N)C(c4cccs4)CC(=O)N3C2)cc1 (stereo unspecified) | 91 | -1 | 7 | ? | 4 | 0 | . | . | .
CCOc1ccccc1NS(=O)(=O)c1c(C)[nH]c(C)c1C(=O)N1CCCCC1 | 102 | 35* | -1 | 4 | 2 | 0 | 57* | -5 | 27*

Screening data as filed in PubChem.
